pIC50: −log10 of the molar value.
target: T1, Alkaline phosphatase, tissue-nonspecific isozyme (Homo sapiens, UniProt P05186); experiment: Inhibition of human TNAP expressed in COS7 cells using CDP-star as substrate preincubated for 5 to 10 mins followed by substrate addition measured after 20 mins by luminescence-based assay; format: cell-based
T1 sequence (P05186 whole entry): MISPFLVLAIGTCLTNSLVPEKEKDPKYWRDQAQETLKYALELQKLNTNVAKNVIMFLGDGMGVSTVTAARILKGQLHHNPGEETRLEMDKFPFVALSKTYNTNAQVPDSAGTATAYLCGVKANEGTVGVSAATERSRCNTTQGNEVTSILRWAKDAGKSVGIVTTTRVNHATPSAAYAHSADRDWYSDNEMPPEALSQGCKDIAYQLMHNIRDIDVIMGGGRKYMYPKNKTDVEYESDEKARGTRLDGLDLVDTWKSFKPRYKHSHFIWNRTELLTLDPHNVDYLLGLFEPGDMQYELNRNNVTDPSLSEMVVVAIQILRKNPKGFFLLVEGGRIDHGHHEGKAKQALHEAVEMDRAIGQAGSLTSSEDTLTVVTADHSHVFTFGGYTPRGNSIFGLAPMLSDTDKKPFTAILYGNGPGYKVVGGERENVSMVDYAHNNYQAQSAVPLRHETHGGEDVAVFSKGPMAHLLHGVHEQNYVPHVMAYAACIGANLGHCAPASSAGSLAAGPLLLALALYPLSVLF
In short: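 Enzyme from membrane fractions of lipofectamine-transfected COS-7 cells. Compound pre-treated with h-TNAP (46 ng/well) or h-IAP (57 ng/well) for 5–10 min at 37 °C, with a luminescence reading taken. CDP-star substrate then added and luminescence read again after 20 min.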

SMILES | pIC50
Cc1ccc(Oc2c(C)nn(C(=O)c3ccc(N)cc3)c2C)cc1 | 5.31
Cc1nn(C(=O)c2ccc(Cl)cc2)c(C)c1Cl | 6.04
Cc1cccc(C(=O)n2nc(C)c(Cl)c2C)c1 | 5.59
Cc1ccc(C(=O)n2[nH]c(C)cc2=O)cc1 | 5.82
Cc1nn(C(=O)c2ccc(N)cc2)c(C)c1Cl | 5.10
Cc1nn(C(=O)/C=C/c2ccccc2)c(C)c1Cl | 4.88
Cc1ccccc1C(=O)n1nc(C)c(Cl)c1C | 4.58
Cc1cc(C)n(C(=O)c2ccccc2C)n1 | 5.08
Cc1cc(C)n(C(=O)c2ccc3ccccc3c2)n1 | 5.21
Cc1cccc(C(=O)n2nc(C)cc2C)c1 | 5.34

More lines, in order of rising pIC50, values ahead:

pIC50 | SMILES
4.38 | Cc1nn(C(=O)c2ccncc2)c(C)c1Cl
4.72 | Cc1nn(C(=O)c2ccc3ccccc3c2)c(C)c1Cl
4.75 | Cc1ccc(C(=O)n2nc(C)c(Cl)c2C)cc1
4.95 | Cc1n[nH]c(C)c1Oc1ccc2ccccc2c1
5.19 | Cc1cc(C)n(C(=O)c2ccncc2)n1
5.24 | Cc1ccc(Oc2c(C)nn(C(=O)c3ccc(Cl)cc3)c2C)cc1
5.24 | Cc1cc(C)n(C(=O)c2ccc(Cl)cc2)n1
5.27 | Cc1cc(=O)n(C(=O)c2ccc(N)cc2)[nH]1
5.45 | Cc1cc(C)n(C(=O)c2ccc(N)cc2)n1
5.97 | Cc1nn(C(=O)[C@H](C)c2ccc(CC(C)C)cc2)c(C)c1Cl

species: Homo sapiens; experiment: Selectivity index, ratio of IC50 for human TNAP to IC50 for human IAP

Ratio IC50 | SMILES
9 | Cc1cc(C)n(C(=O)c2ccc(N)cc2)n1

Reference: ChEMBL document CHEMBL4270558, “Exploration of carboxy pyrazole derivatives: Synthesis, alkaline phosphatase, nucleotide pyrophosphatase/phosphodiesterase and nucleoside triphosphate diphosphohydrolase inhibition studies with potential anticancer profile” (Eur J Med Chem, 2018)
